The source made the active and inactive calls. The rule behind the calls is not given here.
Experiments:
A549 [1] = test: Induction of apoptosis in human A549 cells assessed as cleavage of PARP1 after 24 hrs by Western blot analysis; assay type: functional, cell-based
Summary of the method: (§1)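 Cells treated 24 h (HL-60 at 5, 20, 30 µM; A549 at 1, 3, 10 µM); RIPA lysates, 70 µg protein resolved by SDS-PAGE, transferred to PVDF, blocked in 5% milk, probed for PARP-1 and procaspase-3 with HRP secondaries, ECL detection.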

A549 [2] = test: Induction of apoptosis in human A549 cells at 3 uM after 24 hrs using propidium iodide staining by flow cytometry (reference value: 7%); assay type: functional
Summary of the method: (§2)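 A549 at 1.2 × 10^5 cells/ml in six-well plates exposed 24 h to 1, 3 or 10 µM; PBS-washed, fixed overnight in 70% ethanol, RNase (100 µg/ml) digestion 45 min at 37 °C, propidium iodide staining; flow cytometric DNA content gives sub-G1 (apoptotic), G1, S and G2-M fractions versus untreated cells.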

A-431 [3] = test: Antiproliferative activity against human A431 cells after 48 hrs by SRB assay; assay type: functional, cell-based; conditions: A-431, 48 h
A549 [4] = test: Cell cycle arrest in human A549 cells assessed as accumulation at G2 phase at 10 uM after 24 hrs using propidium iodide staining by flow cytometry (reference value: 1%); assay type: functional; summary of the method: as §2
A549 [5] = test: Cell cycle arrest in human A549 cells assessed as accumulation at G2 phase at 3 uM after 24 hrs using propidium iodide staining by flow cytometry (reference value: 1%); assay type: functional; summary of the method: as §2
HL-60 [6] = test: Antiproliferative activity against human HL60 cells assessed as growth inhibition at 10 uM after 48 hrs by SRB assay; assay type: functional; conditions: HL-60, 48 h, read-out: GI
A549 [7] = test: Cell cycle arrest in human A549 cells assessed as accumulation at G1 phase at 1 uM after 24 hrs using propidium iodide staining by flow cytometry (reference value: 59%); assay type: functional; summary of the method: as §2
A549 [8] = test: Induction of apoptosis in human A549 cells at 10 uM after 24 hrs using propidium iodide staining by flow cytometry (reference value: 7%); assay type: functional; summary of the method: as §2
A-431 [9] = test: Antiproliferative activity against human A431 cells assessed as growth inhibition at 10 uM after 48 hrs by SRB assay; assay type: functional; conditions: A-431, 48 h, read-out: GI
A549 [10] = test: Cell cycle arrest in human A549 cells assessed as accumulation at S phase at 3 uM after 24 hrs using propidium iodide staining by flow cytometry (reference value: 40%); assay type: functional; summary of the method: as §2
A549 [11] = test: Cell cycle arrest in human A549 cells assessed as accumulation at G1 phase at 10 uM after 24 hrs using propidium iodide staining by flow cytometry (reference value: 59%); assay type: functional; summary of the method: as §2
A549 [12] = test: Antiproliferative activity against human A549 cells assessed as growth inhibition at 10 uM after 48 hrs by SRB assay; assay type: functional; conditions: A549, 48 h, read-out: GI
A549 [13] = test: Antiproliferative activity against human A549 cells after 48 hrs by SRB assay; assay type: functional, cell-based; conditions: A549, 48 h
[14] = Antiproliferative activity against human MIAPaCa2 cells assessed as growth inhibition at 10 uM after 48 hrs by SRB assay; assay type: functional; conditions: MIA PaCa-2, 48 h, read-out: GI
[15] = Antiproliferative activity against human NCI-H322 cells after 48 hrs by SRB assay; assay type: functional, cell-based; conditions: NCI-H322, 48 h
A549 [16] = test: Induction of apoptosis in human A549 cells assessed as reduction of procaspase-3 expression after 24 hrs by Western blot analysis; assay type: functional, cell-based; summary of the method: as §1
A549 [17] = test: Cell cycle arrest in human A549 cells assessed as accumulation at G2 phase at 1 uM after 24 hrs using propidium iodide staining by flow cytometry (reference value: 1%); assay type: functional; summary of the method: as §2
A549 [18] = test: Induction of apoptosis in human A549 cells assessed as nuclear condensation, membrane blebbing and formation of apoptotic bodies after 24 hrs using DAPI staining by fluorescence microscopic analysis; assay type: functional, cell-based
Summary of the method: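 A549 (1.5 × 10^5 cells/ml) treated 24 h at 1, 3, 5, 10 µM; trypsinized, methanol-fixed 20 min at −20 °C, DAPI (1 µg/ml) 20 min at 37 °C; nuclei scored by UV fluorescence microscopy at 40× for condensation, blebbing, apoptotic bodies; paclitaxel 1 µM positive control, untreated cells as reference.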

PC-3 [19] = test: Antiproliferative activity against human PC3 cells assessed as growth inhibition at 10 uM after 48 hrs by SRB assay; assay type: functional; conditions: PC-3, 48 h, read-out: GI
A549 [20] = test: Induction of apoptosis in human A549 cells at 1 uM after 24 hrs using propidium iodide staining by flow cytometry (reference value: 7%); assay type: functional; summary of the method: as §2
A549 [21] = test: Cell cycle arrest in human A549 cells assessed as accumulation at G1 phase at 3 uM after 24 hrs using propidium iodide staining by flow cytometry (reference value: 59%); assay type: functional; summary of the method: as §2
T47D [22] = test: Antiproliferative activity against human T47D cells assessed as growth inhibition at 10 uM after 48 hrs by SRB assay; assay type: functional; conditions: read-out: GI
A549 [23] = test: Cell cycle arrest in human A549 cells assessed as accumulation at S phase at 1 uM after 24 hrs using propidium iodide staining by flow cytometry (reference value: 40%); assay type: functional; summary of the method: as §2
[24] = Antiproliferative activity against human NCI-H322 cells assessed as growth inhibition at 10 uM after 48 hrs by SRB assay; assay type: functional; conditions: NCI-H322, 48 h, read-out: GI
A549 [25] = test: Cell cycle arrest in human A549 cells assessed as accumulation at S phase at 10 uM after 24 hrs using propidium iodide staining by flow cytometry (reference value: 40%); assay type: functional; summary of the method: as §2
T98G [26] = test: Antiproliferative activity against human T98G cells assessed as growth inhibition at 10 uM after 48 hrs by SRB assay; assay type: functional; conditions: read-out: GI
T98G [27] = test: Antiproliferative activity against human T98G cells after 48 hrs by SRB assay; assay type: functional, cell-based
HL-60 [28] = test: Induction of apoptosis in human HL60 cells assessed as loss of mitochondrial potential at 30 uM after 24 hrs using rhodamine-123 staining by flow cytometric analysis (reference value: 2%); assay type: functional
HL-60 [29] = test: Induction of apoptosis in human HL60 cells assessed as loss of mitochondrial potential at 5 uM after 24 hrs using rhodamine-123 staining by flow cytometric analysis (reference value: 2%); assay type: functional
HL-60 [30] = test: Induction of apoptosis in human HL60 cells at 5 uM after 24 hrs using propidium iodide staining by flow cytometry (reference value: 5%); assay type: functional
HL-60 [31] = test: Antiproliferative activity against human HL60 cells after 48 hrs by SRB assay; assay type: functional, cell-based; conditions: HL-60, 48 h
HL-60 [32] = test: Cell cycle arrest in human HL60 cells assessed as accumulation at S phase at 5 uM after 24 hrs using propidium iodide staining by flow cytometry (reference value: 50%); assay type: functional
PC-3 [33] = test: Antiproliferative activity against human PC3 cells after 48 hrs by SRB assay; assay type: functional, cell-based; conditions: PC-3, 48 h
HL-60 [34] = test: Cell cycle arrest in human HL60 cells assessed as accumulation at G2 phase at 20 uM after 24 hrs using propidium iodide staining by flow cytometry (reference value: 10%); assay type: functional
HL-60 [35] = test: Cell cycle arrest in human HL60 cells assessed as accumulation at G2 phase at 5 uM after 24 hrs using propidium iodide staining by flow cytometry (reference value: 10%); assay type: functional
HL-60 [36] = test: Induction of apoptosis in human HL60 cells assessed as morphological changes at 5 to 30 uM after 24 hrs using DAPI staining by fluorescence microscopic analysis; assay type: functional, cell-based
Summary of the method: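 HL-60 treated 24 h at indicated concentrations, then methanol-fixed, DAPI-stained and examined by fluorescence microscopy for cellular and nuclear apoptotic morphology, following the A549 protocol.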

HL-60 [37] = test: Induction of apoptosis in human HL60 cells at 30 uM after 24 hrs using propidium iodide staining by flow cytometry (reference value: 5%); assay type: functional
HL-60 [38] = test: Cell cycle arrest in human HL60 cells assessed as accumulation at G1 phase at 5 uM after 24 hrs using propidium iodide staining by flow cytometry (reference value: 40%); assay type: functional
HL-60 [39] = test: Induction of apoptosis in human HL60 cells at 20 uM after 24 hrs using propidium iodide staining by flow cytometry (reference value: 5%); assay type: functional
HL-60 [40] = test: Induction of apoptosis in human HL60 cells assessed as loss of mitochondrial potential at 20 uM after 24 hrs using rhodamine-123 staining by flow cytometric analysis (reference value: 2%); assay type: functional
HL-60 [41] = test: Cell cycle arrest in human HL60 cells assessed as accumulation at S phase at 30 uM after 24 hrs using propidium iodide staining by flow cytometry (reference value: 50%); assay type: functional
HL-60 [42] = test: Cell cycle arrest in human HL60 cells assessed as accumulation at S phase at 20 uM after 24 hrs using propidium iodide staining by flow cytometry (reference value: 50%); assay type: functional
T47D [43] = test: Antiproliferative activity against human T47D cells after 48 hrs by SRB assay; assay type: functional, cell-based
HL-60 [44] = test: Cell cycle arrest in human HL60 cells assessed as accumulation at G2 phase at 30 uM after 24 hrs using propidium iodide staining by flow cytometry (reference value: 10%); assay type: functional
HL-60 [45] = test: Induction of apoptosis in human HL60 cells assessed as reduction of procaspase-3 expression after 24 hrs by Western blot analysis; assay type: functional, cell-based; summary of the method: as §1
HL-60 [46] = test: Cell cycle arrest in human HL60 cells assessed as accumulation at G1 phase at 20 uM after 24 hrs using propidium iodide staining by flow cytometry (reference value: 40%); assay type: functional
HL-60 [47] = test: Cell cycle arrest in human HL60 cells assessed as accumulation at G1 phase at 30 uM after 24 hrs using propidium iodide staining by flow cytometry (reference value: 40%); assay type: functional
[48] = Antiproliferative activity against human MIAPaCa2 cells after 48 hrs by SRB assay; assay type: functional, cell-based; conditions: MIA PaCa-2, 48 h
HL-60 [49] = test: Induction of apoptosis in human HL60 cells assessed as cleavage of PARP1 after 24 hrs by Western blot analysis; assay type: functional, cell-based; summary of the method: as §1

For `CCN(CC)c1ncnc2sc(Nc3ccc(Cl)cc3)nc12`, the Activity (A549 [1]) was “Dose-dependent effect”, the Activity (A549 [2]) was 44% and the IC50 (A-431 [3]) was 3.1 µM. The Activity (A549 [4]) was 26%, the Activity (A549 [5]) was 4% and the inhibition of growth at 10 µM (HL-60 [6]) was 22%. It also gave an Activity (A549 [7]) of 55%, an Activity (A549 [8]) of 53% and an inhibition of growth at 10 µM (A-431 [9]) of 82%. For the same compound, the Activity (A549 [10]) was 31%, the Activity (A549 [11]) was 31% and the inhibition of growth at 10 µM (A549 [12]) was 81%. For the same compound, the IC50 (A549 [13]) was 1.4 µM, the inhibition of growth at 10 µM [14] was 14% and the IC50 [15] was 7.1 µM. The Activity (A549 [16]) was “Dose-dependent effect”, the Activity (A549 [17]) was 1% and the Activity (A549 [18]) was “Dose-dependent effect”. It also gave an inhibition of growth at 10 µM (PC-3 [19]) of 22%, an Activity (A549 [20]) of 22% and an Activity (A549 [21]) of 65%. The inhibition of growth at 10 µM (T47D [22]) was 18%, the Activity (A549 [23]) was 44% and the inhibition of growth at 10 µM [24] was 57%. It also gave an Activity (A549 [25]) of 43%, an inhibition of growth at 10 µM (T98G [26]) of 74% and an IC50 (T98G [27]) of 3.4 µM.
Work on `c1ccc(Nc2nc3c(N4CCOCC4)ncnc3s2)cc1` yielded an Activity (HL-60 [28]) of 26%, an Activity (HL-60 [29]) of 9% and an Activity (HL-60 [30]) of 9%. For the same compound, the IC50 (HL-60 [31]) was 8 µM, the Activity (HL-60 [32]) was 45% and the IC50 (PC-3 [33]) was 17 µM. The Activity (HL-60 [34]) was 7%, the inhibition of growth at 10 µM (HL-60 [6]) was 59% and the Activity (HL-60 [35]) was 12%. The Activity (HL-60 [36]) was “Active”, the Activity (HL-60 [37]) was 24% and the inhibition of growth at 10 µM (A-431 [9]) was 4%. It also gave an Activity (HL-60 [38]) of 43%, an Activity (HL-60 [39]) of 12% and an inhibition of growth at 10 µM (A549 [12]) of 38%. The IC50 (A549 [13]) was 13 µM, the inhibition of growth at 10 µM [14] was 12% and the Activity (HL-60 [40]) was 16%. For the same compound, the Activity (HL-60 [41]) was 54%, the Activity (HL-60 [42]) was 42% and the IC50 (T47D [43]) was 59 µM. For the same compound, the Activity (HL-60 [44]) was 5%, the inhibition of growth at 10 µM (PC-3 [19]) was 45% and the Activity (HL-60 [45]) was “Dose-dependent effect”. For the same compound, the Activity (HL-60 [46]) was 51%, the inhibition of growth at 10 µM (T47D [22]) was 12% and the Activity (HL-60 [47]) was 41%. For the same compound, the IC50 [48] was 54 µM, the inhibition of growth at 10 µM [24] was 7% and the Activity (HL-60 [49]) was “Dose-dependent effect”. It also gave an inhibition of growth at 10 µM (T98G [26]) of 26%.

— ChEMBL document CHEMBL3085659, “Synthesis, antiproliferative and apoptosis-inducing activity of thiazolo[5,4-d]pyrimidines” (Eur J Med Chem, 2013)
